Consider 32 substances from ChEMBL document CHEMBL1142683, “Multivariate design, synthesis, and biological evaluation of peptide inhibitors of FimC/FimH protein-protein interactions in uropathogenic Escherichia coli” (J Med Chem, 2005).

The inhibition is the drop in the measured response relative to a control, in per cent.

The subject of assay [1] is Escherichia coli. The experiment in a line: Inhibition of FimC/FimH pilus assembly complex formation in Escherichia coli at 10 uM. In a few lines: (§1)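 Competitive ELISA: FimC chaperone coated overnight at 4 °C in PBS pH 7.4, blocked with 3% BSA-PBS 1 h RT. Peptide in DMSO (0.5, 2.5 or 10 nmol; 10, 50, 200 µM) plus FimH (1 pmol, in 3 M urea/MES pH 6.8) 45 min RT. Bound FimH detected with mouse anti-FimH, then alkaline phosphatase anti-mouse IgG, p-nitrophenyl phosphate 1 h dark; A405. DMSO positive control. % inhibition, mean of four replicates.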

The test system of assay [2] is Escherichia coli. Briefly: Inhibition of FimC/FimH pilus assembly complex formation in Escherichia coli at 50 uM. Summed up:
as §1

Assay [3] deals with Escherichia coli. The experiment in a line: Inhibition of FimC/FimH pilus assembly complex formation in Escherichia coli at 200 uM. In a few lines: as §1

With H-ADFFFHSIS-OH, the values for the inhibition with Escherichia coli [1], with Escherichia coli [2] and in the assay with Escherichia coli [3] were 2%, 16% and 26%, respectively.

As to H-AFSKSDFIS-OH, the figures for the inhibition in the assay on Escherichia coli [1], in the assay on Escherichia coli [2] and in the assay with Escherichia coli [3] were -5%, -9% and -6%, respectively.

As for H-AGGTGTFIS-OH, the results for the inhibition in the assay on Escherichia coli [1], in the assay on Escherichia coli [2] and in the assay with Escherichia coli [3] were -3%, -1% and -2%, respectively.

On to H-AKGDLLLIS-OH, for which the figures for the inhibition in the assay on Escherichia coli [1], in the assay on Escherichia coli [2] and in the assay with Escherichia coli [3] were 3%, 13% and 14%, respectively.

As to H-ATSFGHWIS-OH, the inhibition in the assay with Escherichia coli [1] turned out to be 12%; in the assay with Escherichia coli [2], 9%; in the assay on Escherichia coli [3], 0%.

Turning to H-AVLASAWIS-OH, the inhibition was determined as 0% with Escherichia coli [1], 8% in the assay with Escherichia coli [2] and 18% with Escherichia coli [3].

As to H-DSTITIRGY-OH, the results for the inhibition in the assay on Escherichia coli [1], with Escherichia coli [2] and with Escherichia coli [3] were -1%, 14% and 28%, respectively.

For the substance H-GGTVHFKGG-OH, the inhibition in the assay on Escherichia coli [1] was -3%; with Escherichia coli [2] it was 1%; in the assay with Escherichia coli [3], 3%.

Take H-KDLASTLIS-OH: the inhibition stood at 16% in the assay with Escherichia coli [1], 11% in the assay on Escherichia coli [2] and 3% in the assay with Escherichia coli [3].

Turning to H-KFGDLASIS-OH, the inhibition with Escherichia coli [1] amounted to 4%; in the assay with Escherichia coli [2] it was 1%; in the assay on Escherichia coli [3], 7%.

Turning to H-KGFQLDLIS-OH, the inhibition in the assay with Escherichia coli [1] is -7%; in the assay on Escherichia coli [2], 9%; in the assay with Escherichia coli [3] it was 8%.

For the substance H-KKLKLHFIS-OH, the figures for the inhibition in the assay on Escherichia coli [1], in the assay on Escherichia coli [2] and in the assay with Escherichia coli [3] were 8%, 22% and 39%, respectively.

Take H-KVSFGLFIS-OH: the inhibition with Escherichia coli [1] is 20%; in the assay on Escherichia coli [2], 17%; in the assay on Escherichia coli [3], 29%.

For H-LDSTLAFIS-OH, the inhibition stood at 10% in the assay on Escherichia coli [1], 25% in the assay with Escherichia coli [2] and 37% with Escherichia coli [3].

In the case of H-LGSAFLFIS-OH, the inhibition turned out to be 19% in the assay on Escherichia coli [1], 29% in the assay on Escherichia coli [2] and 40% with Escherichia coli [3].

As for H-LTFDGTWIS-OH, the inhibition with Escherichia coli [1] stood at 0%; in the assay with Escherichia coli [2], 7%; in the assay on Escherichia coli [3] it was 10%.

With H-LVGKSHLIS-OH, the inhibition was found to be 1% with Escherichia coli [1], 0% in the assay with Escherichia coli [2] and 5% in the assay on Escherichia coli [3].

As for H-NDLKGLFIS-OH, the inhibition was determined as 10% in the assay on Escherichia coli [1], 12% in the assay on Escherichia coli [2] and 14% with Escherichia coli [3].

H-NFFAGHFIS-OH: the inhibition is -1% with Escherichia coli [1], 0% with Escherichia coli [2] and 1% in the assay with Escherichia coli [3].

For the substance H-NGFKFTWIS-OH, the inhibition in the assay with Escherichia coli [1] was 2%; in the assay with Escherichia coli [2], -3%; in the assay with Escherichia coli [3] it was 2%.

For H-NGLQGASIS-OH, the figures for the inhibition in the assay on Escherichia coli [1], with Escherichia coli [2] and in the assay with Escherichia coli [3] were 10%, 19% and 24%, respectively.

Consider H-NGSDSHFIS-OH, for which the inhibition with Escherichia coli [1] worked out at 3%; in the assay on Escherichia coli [2], 19%; in the assay on Escherichia coli [3], 12%.

Regarding H-NKGTSDWIS-OH, the inhibition in the assay with Escherichia coli [1] came to 3%; with Escherichia coli [2], 8%; with Escherichia coli [3], 10%.

Take H-NTGALDSIS-OH: the inhibition was found to be 2% in the assay with Escherichia coli [1], 11% in the assay on Escherichia coli [2] and 15% in the assay with Escherichia coli [3].

Turning to H-NTGQFAFIS-OH, the inhibition in the assay with Escherichia coli [1] was 17%; in the assay on Escherichia coli [2] it was 7%; with Escherichia coli [3], 4%.

As to H-NTLQLAIIS-OH, the figures for the inhibition in the assay with Escherichia coli [1], with Escherichia coli [2] and with Escherichia coli [3] were 7%, 23% and 40%, respectively.

Consider H-NTLQLALIS-OH, for which the inhibition in the assay with Escherichia coli [1] was 18%; in the assay with Escherichia coli [2] it was 32%; in the assay on Escherichia coli [3], 50%.

Turning to H-NVSTLHLIS-OH, the inhibition was 18% in the assay with Escherichia coli [1], 30% with Escherichia coli [2] and 44% in the assay with Escherichia coli [3].

As to H-TDGQLLWIS-OH, the inhibition in the assay on Escherichia coli [1] was -8%; in the assay with Escherichia coli [2], 1%; in the assay on Escherichia coli [3], 4%.

On to H-TGGAGALIS-OH, for which the values for the inhibition in the assay with Escherichia coli [2] and with Escherichia coli [3] were 17% and 3%, respectively.

In the case of H-TTFTSLSIS-OH, the inhibition is 19% with Escherichia coli [1], 35% in the assay on Escherichia coli [2] and 48% with Escherichia coli [3].

Consider H-TVLDFDFIS-OH, for which the inhibition with Escherichia coli [1] stood at 3%; in the assay with Escherichia coli [2], 6%; with Escherichia coli [3], 5%.
